From ChEMBL document CHEMBL1144441, “Identification of a novel cardenolide (2''-oxovoruscharin) from Calotropis procera and the hemisynthesis of novel derivatives displaying potent in vitro antitumor activities and high in vivo tolerance: structure-activity relationship analyses” (J Med Chem, 2005)

Key:
[1] = In vitro cytotoxic activity against human Detroit 562 cancer cell lines after 3 days of culture; format: functional
How it was run: (§1)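 MTT overall-growth panel across 57 human cancer lines. Cells were plated for 24 h at 10 000–40 000 cells/mL, depending on cell type. Drugs were given at nine concentrations, 10^-9 to 10^-5 M in semilog steps, for 3 days. Absorbance was read at 570 nm with a 630 nm reference, in sextuplicate. Surviving cells are expressed as % of untreated control (100%).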

[2] = In vitro cytotoxic activity against human SW1783 cancer cell lines after 3 days of culture; format: functional
How it was run: (§2)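 Human cancer cell lines, seeded 10 000–40 000 cells/mL and plated for 24 h, then exposed 72 h to nine drug concentrations from 10^-9 to 10^-5 M in semilog steps. Overall growth read by MTT reduction to formazan, absorbance at 570 nm (reference 630 nm). Sextuplicate wells; IC50 is the concentration reducing overall growth by 50% versus untreated control.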

[3] = system: BT-20; assay: In vitro cytotoxic activity against human BT-20 cancer cell lines after 3 days of culture; format: functional; how it was run: as §1
[4] = system: MDA-MB-231; assay: In vitro cytotoxic activity against human MDA-MB-231 cancer cell lines after 3 days of culture; format: functional; how it was run: as §1
[5] = system: MIA PaCa-2; assay: In vitro cytotoxic activity against human MiaPaca-2 cancer cell lines after 3 days of culture; format: functional; how it was run: as §1
[6] = system: T-24; assay: In vitro cytotoxic activity against human T24 cancer cell lines after 3 days of culture; format: functional; how it was run: as §2
[7] = system: HT1197; assay: In vitro cytotoxic activity against human HT1197 cancer cell lines after 3 days of culture; format: functional; how it was run: as §1
[8] = system: CAKI-2; assay: In vitro cytotoxic activity against human CAKI-2 cancer cell lines after 3 days of culture; format: functional; how it was run: as §1
[9] = In vitro cytotoxic activity against human Hs 174.T cancer cell lines after 3 days of culture; format: functional; how it was run: as §1
[10] = system: A549; assay: Concentration required for 50% growth inhibition of human A549 cancer cell lines after 3 days of culture; format: functional, cell-based; settings: A549, 72 h
How it was run: (§3)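 MTT overall-growth assay on the five lines. Cells were plated for 24 h at 10 000–40 000 cells/mL, depending on cell type. Nine concentrations from 10^-9 to 10^-5 M in semilog steps were applied for 72 h. Formazan was read at 570 nm against a 630 nm reference, in sextuplicate. IC50 = concentration reducing overall growth by 50% versus untreated control.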

[11] = system: LoVo; assay: In vitro cytotoxic activity against human LoVo cancer cell lines after 3 days of culture; format: functional; how it was run: as §1
[12] = In vitro cytotoxic activity against human 769-P cancer cell lines after 3 days of culture; format: functional; how it was run: as §1
[13] = system: Hs-578T; assay: In vitro cytotoxic activity against human Hs 578.T cancer cell lines after 3 days of culture; format: functional; how it was run: as §1
[14] = system: MES-SA; assay: In vitro cytotoxic activity against human MES-SA cancer cell lines after 3 days of culture; format: functional; how it was run: as §1
[15] = In vitro cytotoxic activity against human C32 cancer cell lines after 3 days of culture; format: functional; how it was run: as §1
[16] = system: HT-29; assay: In vitro cytotoxic activity against human HT-29 cancer cell lines after 3 days of culture; format: functional; how it was run: as §1
[17] = system: PC-3; assay: In vitro cytotoxic activity against human PC-3 cancer cell lines after 3 days of culture; format: functional; how it was run: as §1
[18] = system: A-427; assay: In vitro cytotoxic activity against human A427 cancer cell lines after 3 days of culture; format: functional; how it was run: as §1
[19] = In vitro cytotoxic activity against human […] cancer cell lines after 3 days of culture; format: functional; how it was run: as §1
[20] = system: T47D; assay: In vitro cytotoxic activity against human T-47D cancer cell lines after 3 days of culture; format: functional; how it was run: as §2
[21] = system: U373 MG; assay: Concentration required for 50% growth inhibition of human U373 cancer cell lines after 3 days of culture; format: functional, cell-based, U-373MG ATCC; settings: 72 h; how it was run: as §3
[22] = system: ZR-75-1; assay: In vitro cytotoxic activity against human ZR-75-1 cancer cell lines after 3 days of culture; format: functional; how it was run: as §2
[23] = In vitro cytotoxic activity against human MCF7HTB-22 cancer cell lines after 3 days of culture; format: functional; how it was run: as §1
[24] = system: DLD-1; assay: In vitro cytotoxic activity against human DLD-1 cancer cell lines after 3 days of culture; format: functional; how it was run: as §1
[25] = system: HCT-15; assay: In vitro cytotoxic activity against human HCT-15 cancer cell lines after 3 days of culture; format: functional; how it was run: as §1
[26] = In vitro cytotoxic activity against human SCC-9 cancer cell lines after 3 days of culture; format: functional; how it was run: as §1
[27] = system: T98G; assay: In vitro cytotoxic activity against human T98G cancer cell lines after 3 days of culture; format: functional; how it was run: as §2
[28] = system: LNCaP; assay: In vitro cytotoxic activity against human LNCaP cancer cell lines after 3 days of culture; format: functional; how it was run: as §1
[29] = system: LoVo; assay: Concentration required for 50% growth inhibition of human LoVo cancer cell lines after 3 days of culture; format: functional, cell-based; settings: 72 h; how it was run: as §3
[30] = system: A549; assay: In vitro cytotoxic activity against human A549 cancer cell lines after 3 days of culture; format: functional; how it was run: as §1
[31] = system: A498; assay: In vitro cytotoxic activity against human A-498 cancer cell lines after 3 days of culture; format: functional; how it was run: as §1
[32] = In vitro cytotoxic activity against human SW1088 cancer cell lines after 3 days of culture; format: functional; how it was run: as §2
[33] = In vitro cytotoxic activity against human G361 cancer cell lines after 3 days of culture; format: functional; how it was run: as §1
[34] = In vitro cytotoxic activity against human Hs 683 cancer cell lines after 3 days of culture; format: functional; how it was run: as §1
[35] = system: CFPAC-1; assay: In vitro cytotoxic activity against human CFPAC-1 cancer cell lines after 3 days of culture; format: functional; how it was run: as §1
[36] = In vitro cytotoxic activity against human Hs 729 cancer cell lines after 3 days of culture; format: functional; how it was run: as §1
[37] = In vitro cytotoxic activity against human HT144 cancer cell lines after 3 days of culture; format: functional; how it was run: as §1
[38] = system: PANC-1; assay: In vitro cytotoxic activity against human Panc-1 cancer cell lines after 3 days of culture; format: functional; how it was run: as §1
[39] = system: WiDr; assay: In vitro cytotoxic activity against human WiDr cancer cell lines after 3 days of culture; format: functional; how it was run: as §2
[40] = system: ACHN; assay: In vitro cytotoxic activity against human ACHN cancer cell lines after 3 days of culture; format: functional; how it was run: as §1
[41] = system: Malme-3M; assay: In vitro cytotoxic activity against human MALME-3M cancer cell lines after 3 days of culture; format: functional; how it was run: as §1
[42] = In vitro cytotoxic activity against human AL-12T cancer cell lines after 3 days of culture; format: functional; how it was run: as §1
[43] = In vitro cytotoxic activity against human SW948 cancer cell lines after 3 days of culture; format: functional; how it was run: as §2
[44] = system: U373 MG; assay: In vitro cytotoxic activity against human U-373MG cancer cell lines after 3 days of culture; format: functional, U-373MG ATCC; how it was run: as §2
[45] = system: Mus musculus; assay: Maximum tolerated dose after intraperitoneal administration in mouse (period of 28 days); format: functional
How it was run: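 Healthy, non-tumour-bearing B6D2F1 mice given one acute intraperitoneal dose, three mice per dose group, doses 5, 10, 20, 40, 80, 120 and 160 mg/kg. Survival and body weight followed for 28 days after injection. MTD is the highest single dose causing no deaths over the period.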

[46] = system: BXPC-3; assay: In vitro cytotoxic activity against human BxPC-3 cancer cell lines after 3 days of culture; format: functional; how it was run: as §1
[47] = In vitro cytotoxic activity against human Capan-2 cancer cell lines after 3 days of culture; format: functional; how it was run: as §1
[48] = system: A204; assay: In vitro cytotoxic activity against human A204 cancer cell lines after 3 days of culture; format: functional; how it was run: as §1
[49] = system: HT-1080; assay: In vitro cytotoxic activity against human HT1080 cancer cell lines after 3 days of culture; format: functional; how it was run: as §1
[50] = In vitro cytotoxic activity against human SK-LMS-1 cancer cell lines after 3 days of culture; format: functional; how it was run: as §1
[51] = In vitro cytotoxic activity against human SK-UT-1B cancer cell lines after 3 days of culture; format: functional; how it was run: as §2
[52] = system: U-87 MG; assay: In vitro cytotoxic activity against human U87MG cancer cell lines after 3 days of culture; format: functional, U-87MG ATCC; how it was run: as §2
[53] = system: FaDu; assay: In vitro cytotoxic activity against human FaDu cancer cell lines after 3 days of culture; format: functional; how it was run: as §1
[54] = In vitro cytotoxic activity against human Hs 766.T cancer cell lines after 3 days of culture; format: functional; how it was run: as §1
[55] = system: DU-145; assay: In vitro cytotoxic activity against human DU145 cancer cell lines after 3 days of culture; format: functional; how it was run: as §1
[56] = system: H4; assay: In vitro cytotoxic activity against human H4 cancer cell lines after 3 days of culture; format: functional; how it was run: as §1
[57] = system: SK-MEL-28; assay: In vitro cytotoxic activity against human SKMEL-28 cancer cell lines after 3 days of culture; format: functional; how it was run: as §2
[58] = Concentration required for 50% growth inhibition of human Hs 683 cancer cell lines after 3 days of culture; format: functional, cell-based; settings: 72 h; how it was run: as §3
[59] = system: HCT-15; assay: Concentration required for 50% growth inhibition of human HCT-15 cancer cell lines after 3 days of culture; format: functional, cell-based; settings: HCT-15, 72 h; how it was run: as §3
[60] = system: 786-0; assay: In vitro cytotoxic activity against human 786-O cancer cell lines after 3 days of culture; format: functional; how it was run: as §1
[61] = biological target: Sodium/potassium-transporting ATPase subunit alpha-1 (Sus scrofa, UniProt P05024); assay: In vitro inhibitory activity against porcine Na+/K+-ATPase
How it was run: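 Porcine cerebral cortex Na+/K+-ATPase (3 × 10-3 units), preincubated 30 min at 37 °C in 30 mM Tris-HCl pH 7.4, 5 mM MgCl2 with inhibitor (1 to 50 000 nM). ADP formation coupled via pyruvate kinase/lactate dehydrogenase, excess phosphoenolpyruvate, to NADH oxidation.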

[62] = In vitro cytotoxic activity against human Su.86.86 cancer cell lines after 3 days of culture; format: functional; how it was run: as §2

C[C@@H]1C[C@@]2(NC(=O)CS2)C2(O)O[C@@H]3C[C@@]4(CO)[C@@H](CC[C@@H]5[C@@H]4CC[C@]4(C)[C@@H](C6=CC(=O)OC6)CC[C@]54CO)C[C@H]3O[C@@H]2O1 (some centres not stated)
Log IC50 [1]: -8.3
Log IC50 [2]: -7.7
Log IC50 [3]: -8.3
Log IC50 [4]: -8
Log IC50 [5]: -7.5
Log IC50 [6]: -8.6
Log IC50 [7]: -7.1
Log IC50 [8]: -8.3
Log IC50 [9]: -7.4
IC50 [10]: 8 nM
Log IC50 [11]: -8
Log IC50 [12]: -8.3
Log IC50 [13]: -8.7
Log IC50 [14]: -7.8
Log IC50 [15]: -7.7
Log IC50 [16]: -7.8
Log IC50 [17]: -8.1
Log IC50 [18]: -7.6
Log IC50 [19]: -8.7
Log IC50 [20]: -8.4
IC50 [21]: 9 nM
Log IC50 [22]: -7.4
Log IC50 [23]: -8.4
Log IC50 [24]: -7.4
Log IC50 [25]: -7.6
Log IC50 [26]: -7.4
Log IC50 [27]: -8.2
Log IC50 [28]: -8.3
IC50 [29]: 10 nM
Log IC50 [30]: -8.1
Log IC50 [31]: -8.2
Log IC50 [32]: -7
Log IC50 [33]: -8.1
Log IC50 [34]: -8.6
Log IC50 [35]: -7.2
Log IC50 [36]: -7.5
Log IC50 [37]: -7.6
Log IC50 [38]: -8.3
Log IC50 [39]: -7.8
Log IC50 [40]: -8.2
Log IC50 [41]: -6.4
Log IC50 [42]: -8.1
Log IC50 [43]: -7.4
Log IC50 [44]: -8.1
MTD [45]: 80 mg/kg
Log IC50 [46]: -7.7
Log IC50 [47]: -9
Log IC50 [48]: -8.2
Log IC50 [49]: -7.4
Log IC50 [50]: -8
Log IC50 [51]: -7.5
Log IC50 [52]: -8.6
Log IC50 [53]: -8.1
Log IC50 [54]: -7.4
Log IC50 [55]: -8.7
Log IC50 [56]: -7.5
Log IC50 [57]: -7.4
IC50 [58]: 3 nM
IC50 [59]: 24 nM
Log IC50 [60]: -8.5
IC50 [61]: 75 nM
Log IC50 [62]: -8.6
